In ChEMBL document CHEMBL1147655, “Design and synthesis of 8-octyl-benzolactam-V9, a selective activator for protein kinase C epsilon and eta” (J Med Chem, 2006):

How the values were obtained:
[1] = target: T1, Protein kinase C epsilon type (Homo sapiens) (UniProt Q02156); test: Induction of GFP-tagged PKC epsilon translocation in HeLa cells measured as ratio of fluorescence intensity in plasma membrane to cytosol at 1 uM; type: cell-based
T1 sequence (whole entry): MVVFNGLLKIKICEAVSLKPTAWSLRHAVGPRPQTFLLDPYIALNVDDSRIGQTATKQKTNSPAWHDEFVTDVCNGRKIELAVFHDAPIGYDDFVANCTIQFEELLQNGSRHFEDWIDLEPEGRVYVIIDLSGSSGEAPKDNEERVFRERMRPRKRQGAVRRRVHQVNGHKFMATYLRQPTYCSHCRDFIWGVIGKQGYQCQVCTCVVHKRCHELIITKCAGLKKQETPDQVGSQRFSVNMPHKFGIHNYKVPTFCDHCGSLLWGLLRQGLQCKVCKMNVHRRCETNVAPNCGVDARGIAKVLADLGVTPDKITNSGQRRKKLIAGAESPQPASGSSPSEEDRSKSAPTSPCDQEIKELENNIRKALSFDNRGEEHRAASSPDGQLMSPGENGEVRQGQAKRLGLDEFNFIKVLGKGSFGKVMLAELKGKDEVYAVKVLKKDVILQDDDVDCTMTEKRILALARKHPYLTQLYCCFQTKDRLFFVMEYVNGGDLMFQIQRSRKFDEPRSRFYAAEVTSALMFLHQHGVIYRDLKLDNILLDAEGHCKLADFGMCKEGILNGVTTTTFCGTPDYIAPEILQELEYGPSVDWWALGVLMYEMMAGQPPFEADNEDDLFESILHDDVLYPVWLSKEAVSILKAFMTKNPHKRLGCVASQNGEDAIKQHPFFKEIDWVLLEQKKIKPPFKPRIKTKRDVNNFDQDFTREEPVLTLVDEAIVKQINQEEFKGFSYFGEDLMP
Outline: (§1)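 HeLa cells transfected with GFP-fused PKC isozyme, cultured 16-48 h, then medium switched to HEPES buffer (135 mM NaCl, 5.4 mM KCl, 1 mM MgCl2, 1.8 mM CaCl2, 5 mM HEPES, 10 mM glucose, pH 7.3). Compound added at stated final concentration, 37 °C; confocal time series (488 nm excitation, 505-550 nm emission). R = membrane/mean cytosolic intensity from line profiles; maximum R reported, SD of at least three measurements.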

[2] = target: T1, Protein kinase C epsilon type (Homo sapiens); test: Induction of GFP-tagged PKC epsilon translocation in HeLa cells measured as ratio of fluorescence intensity in plasma membrane to cytosol at 0.5 uM; type: cell-based; outline: as §1
[3] = target: T2, Protein kinase C eta type (Homo sapiens, UniProt P24723); test: Induction of GFP-tagged PKC eta translocation in HeLa cells measured as ratio of fluorescence intensity in plasma membrane to cytosol at 0.5 uM; type: cell-based; outline: as §1
[4] = target: T3, Protein kinase C beta type (Homo sapiens, UniProt P05771); test: Induction of GFP-tagged PKC beta translocation in HeLa cells measured as ratio of fluorescence intensity in plasma membrane to cytosol at 10 uM; type: cell-based; outline: as §1
Target sequence in this assay (P05771 2-671 limits assumed): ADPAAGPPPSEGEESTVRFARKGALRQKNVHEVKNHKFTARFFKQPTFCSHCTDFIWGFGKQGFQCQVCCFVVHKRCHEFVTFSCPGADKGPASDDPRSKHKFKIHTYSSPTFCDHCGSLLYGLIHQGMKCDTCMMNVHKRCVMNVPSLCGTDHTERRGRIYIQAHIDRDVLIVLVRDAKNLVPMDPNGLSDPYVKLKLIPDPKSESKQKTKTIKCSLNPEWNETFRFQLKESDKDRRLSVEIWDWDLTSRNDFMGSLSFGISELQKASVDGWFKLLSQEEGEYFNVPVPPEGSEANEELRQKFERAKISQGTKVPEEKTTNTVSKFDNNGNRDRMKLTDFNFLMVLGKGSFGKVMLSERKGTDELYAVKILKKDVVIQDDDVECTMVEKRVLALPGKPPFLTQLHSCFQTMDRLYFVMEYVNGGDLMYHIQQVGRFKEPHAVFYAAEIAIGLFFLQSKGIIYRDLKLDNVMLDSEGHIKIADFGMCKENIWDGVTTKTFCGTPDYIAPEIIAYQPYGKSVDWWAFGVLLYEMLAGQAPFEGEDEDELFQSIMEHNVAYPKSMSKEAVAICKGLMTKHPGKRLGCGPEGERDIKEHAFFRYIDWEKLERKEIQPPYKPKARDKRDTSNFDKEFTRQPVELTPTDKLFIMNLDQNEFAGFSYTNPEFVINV

[5] = target: T2, Protein kinase C eta type; test: Induction of GFP-tagged PKC eta translocation in HeLa cells measured as ratio of fluorescence intensity in plasma membrane to cytosol at 1 uM; type: cell-based; outline: as §1
[6] = target: T4, Protein kinase C alpha type (Homo sapiens, UniProt P17252); test: Induction of GFP-tagged PKC alpha translocation in HeLa cells measured as ratio of fluorescence intensity in plasma membrane to cytosol at 10 uM; type: cell-based; outline: as §1
[7] = target: T5, Protein kinase C gamma type (Homo sapiens, UniProt P05129); test: Induction of GFP-tagged PKC gamma translocation in HeLa cells measured as ratio of fluorescence intensity in plasma membrane to cytosol at 10 uM; type: cell-based; outline: as §1
[8] = target: T6, Protein kinase C delta type (Homo sapiens, UniProt Q05655); test: Induction of GFP-tagged PKC delta translocation in HeLa cells measured as ratio of fluorescence intensity in plasma membrane to cytosol at 10 uM; type: cell-based; outline: as §1
Target sequence in this assay (Q05655 whole entry, looked up): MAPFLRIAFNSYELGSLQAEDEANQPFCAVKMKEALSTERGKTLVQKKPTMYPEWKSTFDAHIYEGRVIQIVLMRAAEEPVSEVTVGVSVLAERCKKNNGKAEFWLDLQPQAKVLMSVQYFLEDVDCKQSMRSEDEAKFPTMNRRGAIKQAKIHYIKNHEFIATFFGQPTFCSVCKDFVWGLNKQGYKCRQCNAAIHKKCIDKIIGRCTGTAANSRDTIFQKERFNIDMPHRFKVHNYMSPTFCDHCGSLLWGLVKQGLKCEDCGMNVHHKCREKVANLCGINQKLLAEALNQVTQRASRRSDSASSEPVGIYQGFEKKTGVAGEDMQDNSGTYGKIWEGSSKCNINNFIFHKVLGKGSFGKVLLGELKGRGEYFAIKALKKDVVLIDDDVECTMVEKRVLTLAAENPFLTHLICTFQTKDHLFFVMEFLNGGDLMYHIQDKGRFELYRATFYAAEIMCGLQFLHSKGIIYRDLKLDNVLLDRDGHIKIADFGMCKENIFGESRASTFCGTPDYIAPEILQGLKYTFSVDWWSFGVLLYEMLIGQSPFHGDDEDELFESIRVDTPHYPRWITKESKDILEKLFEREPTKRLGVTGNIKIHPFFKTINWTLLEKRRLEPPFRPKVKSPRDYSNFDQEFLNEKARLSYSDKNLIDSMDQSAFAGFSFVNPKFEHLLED

[9] = target: T1, Protein kinase C epsilon type (Homo sapiens); test: Induction of GFP-tagged PKC epsilon translocation in HeLa cells measured as ratio of fluorescence intensity in plasma membrane to cytosol at 10 uM; type: cell-based; outline: as §1
[10] = target: T3, Protein kinase C beta type; test: Induction of GFP-tagged PKC beta translocation in HeLa cells measured as ratio of fluorescence intensity in plasma membrane to cytosol at 1 uM; type: cell-based; outline: as §1
Target sequence in this assay (P05771 2-671 limits assumed): as the sequence (P05771 2-671 limits assumed) above

[11] = target: T3, Protein kinase C beta type; test: Induction of GFP-tagged PKC beta translocation in HeLa cells measured as ratio of fluorescence intensity in plasma membrane to cytosol at 0.5 uM; type: cell-based; outline: as §1
Target sequence in this assay (P05771 2-671 limits assumed): as above

[12] = target: T5, Protein kinase C gamma type; test: Induction of GFP-tagged PKC gamma translocation in HeLa cells measured as ratio of fluorescence intensity in plasma membrane to cytosol at 1 uM; type: cell-based; outline: as §1
[13] = target: T4, Protein kinase C alpha type; test: Induction of GFP-tagged PKC alpha translocation in HeLa cells measured as ratio of fluorescence intensity in plasma membrane to cytosol at 1 uM; type: cell-based; outline: as §1
[14] = target: T2, Protein kinase C eta type; test: Induction of GFP-tagged PKC eta translocation in HeLa cells measured as ratio of fluorescence intensity in plasma membrane to cytosol at 10 uM; type: cell-based; outline: as §1
[15] = target: T6, Protein kinase C delta type; test: Induction of GFP-tagged PKC delta translocation in HeLa cells measured as ratio of fluorescence intensity in plasma membrane to cytosol at 1 uM; type: cell-based; outline: as §1
Target sequence in this assay (Q05655 whole entry, looked up): as the sequence (Q05655 whole entry, looked up) above

[16] = target: T6, Protein kinase C delta type; test: Displacement of [3H]phorbol 12,13-dibutyrate from PKC delta-C1A
Target sequence in this assay (Q05655 whole entry): as the sequence (Q05655 whole entry, looked up) above

[17] = target: T7, Protein kinase C epsilon type (Homo sapiens, UniProt Q02156); test: Displacement of [3H]phorbol 12,13-dibutyrate from PKC epsilon-C1B
T7 sequence (Q02156 whole entry): T1 sequence (whole entry)

[18] = target: T4, Protein kinase C alpha type; test: Displacement of [3H]phorbol 12,13-dibutyrate from PKC alpha-C1B
[19] = target: T2, Protein kinase C eta type; test: Displacement of [3H]phorbol 12,13-dibutyrate from PKC eta-C1A
[20] = target: T5, Protein kinase C gamma type; test: Displacement of [3H]phorbol 12,13-dibutyrate from PKC gamma-C1A
[21] = target: Protein kinase C theta type (Homo sapiens, UniProt Q04759); test: Displacement of [3H]phorbol 12,13-dibutyrate from PKC theta-C1B
[22] = target: T3, Protein kinase C beta type; test: Displacement of [3H]phorbol 12,13-dibutyrate from PKC beta-C1B
Target sequence in this assay (P05771 whole entry): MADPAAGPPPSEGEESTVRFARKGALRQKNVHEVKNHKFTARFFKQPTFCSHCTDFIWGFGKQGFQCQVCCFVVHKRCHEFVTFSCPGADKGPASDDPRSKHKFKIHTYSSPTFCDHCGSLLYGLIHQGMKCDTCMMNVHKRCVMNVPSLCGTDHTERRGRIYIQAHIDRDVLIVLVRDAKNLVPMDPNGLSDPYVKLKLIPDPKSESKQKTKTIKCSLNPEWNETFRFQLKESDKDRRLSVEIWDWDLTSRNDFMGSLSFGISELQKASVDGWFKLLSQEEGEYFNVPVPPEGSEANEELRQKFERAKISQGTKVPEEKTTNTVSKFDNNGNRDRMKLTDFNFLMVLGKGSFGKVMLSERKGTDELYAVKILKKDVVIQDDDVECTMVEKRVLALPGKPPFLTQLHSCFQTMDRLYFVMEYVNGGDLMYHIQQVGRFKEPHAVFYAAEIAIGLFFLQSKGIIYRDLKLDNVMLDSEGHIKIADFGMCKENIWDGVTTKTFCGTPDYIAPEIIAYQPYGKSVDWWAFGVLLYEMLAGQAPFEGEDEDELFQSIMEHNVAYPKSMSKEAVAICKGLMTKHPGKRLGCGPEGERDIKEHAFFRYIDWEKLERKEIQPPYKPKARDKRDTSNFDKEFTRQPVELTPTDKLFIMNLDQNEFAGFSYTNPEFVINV

[23] = target: T5, Protein kinase C gamma type; test: Displacement of [3H]phorbol 12,13-dibutyrate from PKC gamma-C1B
[24] = target: T3, Protein kinase C beta type; test: Displacement of [3H]phorbol 12,13-dibutyrate from PKC beta-C1A
Target sequence in this assay (P05771 whole entry): as above

[25] = target: T6, Protein kinase C delta type; test: Displacement of [3H]phorbol 12,13-dibutyrate from PKC delta-C1B
Target sequence in this assay (Q05655 whole entry): as the sequence (Q05655 whole entry, looked up) above

[26] = target: T7, Protein kinase C epsilon type; test: Displacement of [3H]phorbol 12,13-dibutyrate from PKC epsilon-C1A
[27] = target: T4, Protein kinase C alpha type; test: Displacement of [3H]phorbol 12,13-dibutyrate from PKC alpha-C1A
[28] = target: T2, Protein kinase C eta type; test: Displacement of [3H]phorbol 12,13-dibutyrate from PKC eta-C1B

T2 sequence (P24723 whole entry): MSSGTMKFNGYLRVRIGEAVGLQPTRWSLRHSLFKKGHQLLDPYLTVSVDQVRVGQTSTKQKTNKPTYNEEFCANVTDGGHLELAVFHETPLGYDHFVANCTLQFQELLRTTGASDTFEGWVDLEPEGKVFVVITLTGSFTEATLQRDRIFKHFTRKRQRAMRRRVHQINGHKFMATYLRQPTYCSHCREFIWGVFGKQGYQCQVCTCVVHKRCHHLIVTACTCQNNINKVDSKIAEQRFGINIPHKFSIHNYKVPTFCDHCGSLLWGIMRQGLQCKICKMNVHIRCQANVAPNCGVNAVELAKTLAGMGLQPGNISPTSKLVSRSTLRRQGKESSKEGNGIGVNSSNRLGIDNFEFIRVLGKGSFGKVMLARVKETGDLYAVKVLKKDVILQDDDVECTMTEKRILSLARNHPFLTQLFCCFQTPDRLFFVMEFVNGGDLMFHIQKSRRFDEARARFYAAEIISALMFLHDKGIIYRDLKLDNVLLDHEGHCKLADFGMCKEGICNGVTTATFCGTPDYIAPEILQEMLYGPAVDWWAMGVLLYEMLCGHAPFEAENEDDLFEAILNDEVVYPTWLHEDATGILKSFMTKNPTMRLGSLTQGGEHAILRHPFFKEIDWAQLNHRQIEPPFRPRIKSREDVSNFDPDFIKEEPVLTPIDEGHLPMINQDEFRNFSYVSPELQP

Ratio [1] | Ratio [2] | Ratio [3] | Ratio [4] | Ratio [5] | Ratio [6] | Ratio [7] | Ratio [8] | Ratio [9] | Ratio [14] | Structure (SMILES) | other results
2.73 | 2.42 | 1.01 | 2.38 | 1.84 | 1.79 | 1.53 | 2.41 | 4.29 | 1.92 | CCCCCCN1C[C@H]2C[C@@H](CO)NC(=O)[C@H](C(C)C)N(C)c3cccc1c32 | Ratio [10]: 2.39; Ratio [11]: 0.95; Ratio [12]: 0.96; Ratio [13]: 0.97; Ratio [15]: 0.9
1.66 | 1.65 | 0.97 | 0.97 | 1.46 | 0.98 | 0.97 | 0.95 | 1.96 | 1.72 | CCCCCCCCc1cccc2c1CC[C@@H](CO)NC(=O)[C@H](C(C)C)N2C | Ki [16]: > 10 µM; Ki [17]: 0.51 µM; Ki [18]: > 10 µM; Ki [19]: > 10 µM; Ki [20]: > 10 µM; Ki [21]: 0.29 µM; Ki [22]: > 10 µM; Ki [23]: 5.2 µM; Ki [24]: > 10 µM; Ki [25]: 0.216 µM; Ki [26]: > 10 µM; Ki [27]: > 10 µM; Ki [28]: 0.144 µM
